The record followed here is ChEMBL document CHEMBL1132924, “Molecular determinants of MAO selectivity in a series of indolylmethylamine derivatives: biological activities, 3D-QSAR/CoMFA analysis, and computational simulation of ligand recognition” (J Med Chem, 2000).

The target of test [1] is T1, Amine oxidase [flavin-containing] A (Rattus norvegicus, UniProt P21396).
T1 sequence (P21396 whole entry): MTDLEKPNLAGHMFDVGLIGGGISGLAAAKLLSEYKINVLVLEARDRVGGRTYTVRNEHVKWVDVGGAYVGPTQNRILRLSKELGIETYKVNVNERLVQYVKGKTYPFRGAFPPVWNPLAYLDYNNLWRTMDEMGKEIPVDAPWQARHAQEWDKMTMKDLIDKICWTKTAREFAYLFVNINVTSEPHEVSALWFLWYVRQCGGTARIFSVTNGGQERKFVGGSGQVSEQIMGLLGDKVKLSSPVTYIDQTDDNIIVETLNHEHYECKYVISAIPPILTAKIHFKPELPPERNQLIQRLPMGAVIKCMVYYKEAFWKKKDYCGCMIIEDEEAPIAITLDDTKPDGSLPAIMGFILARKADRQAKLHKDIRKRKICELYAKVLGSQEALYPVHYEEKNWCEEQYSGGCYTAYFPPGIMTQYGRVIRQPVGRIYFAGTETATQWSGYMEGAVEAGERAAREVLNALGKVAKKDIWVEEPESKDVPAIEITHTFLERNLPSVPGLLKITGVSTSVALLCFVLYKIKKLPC
Nature of the test: (§1) Inhibitory activity against Monoamine oxidase A. The method, boiled down: (§2)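 Rat liver mitochondrial fraction (male Sprague-Dawley, 200-250 g), homogenised in 50 mM potassium phosphate pH 7.2. Kynuramine 40 µM as substrate with MAO-B activity blocked beforehand by L-deprenyl, product read at 324 nm. Ki for reversible complex formation obtained by direct analysis of spectrophotometric reaction progress curves over varying inhibitor concentrations.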

Test [2] deals with T1, Amine oxidase [flavin-containing] A. Described as §1. The gist of the method: as §2
This is another data set of the same source.

Test [3] addresses T2, Amine oxidase [flavin-containing] B (Rattus norvegicus, UniProt P19643).
T2 sequence (P19643 whole entry): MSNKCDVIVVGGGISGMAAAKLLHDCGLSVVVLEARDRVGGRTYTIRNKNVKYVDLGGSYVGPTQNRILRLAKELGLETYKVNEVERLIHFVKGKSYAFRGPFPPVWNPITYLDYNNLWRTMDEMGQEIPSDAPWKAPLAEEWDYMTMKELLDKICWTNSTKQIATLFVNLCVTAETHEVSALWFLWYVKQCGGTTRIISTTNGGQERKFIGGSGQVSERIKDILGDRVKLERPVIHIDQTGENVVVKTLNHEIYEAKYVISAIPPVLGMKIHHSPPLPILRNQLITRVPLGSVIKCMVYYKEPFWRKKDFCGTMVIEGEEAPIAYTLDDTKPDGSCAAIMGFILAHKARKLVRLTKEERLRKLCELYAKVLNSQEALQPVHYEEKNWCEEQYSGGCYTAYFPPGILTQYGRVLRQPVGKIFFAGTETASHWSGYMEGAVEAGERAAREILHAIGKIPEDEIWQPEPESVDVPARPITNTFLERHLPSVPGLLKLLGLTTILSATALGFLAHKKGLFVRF
Nature of the test: (§3) Inhibitory activity against Monoamine oxidase B. The method, boiled down:
(§4)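 Enzyme is a mitochondrial fraction from livers of male Sprague-Dawley rats (200-250 g), homogenised in 50 mM potassium phosphate pH 7.2. Activity followed at 37 °C with 333 µM benzylamine, product appearance read at 250 nm. Ki for reversible complex formation came from direct fitting of progress curves recorded at varying inhibitor concentrations.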

Test [4] addresses T2, Amine oxidase [flavin-containing] B. The description is as §3. The gist of the method: as §4
This is another data set of the same source.

The term Ki denotes a dissociation constant, usually derived from enzyme kinetics or from competition with a known ligand. With `C#CCN(C)Cc1cc2ccccc2n1C`, the results for the Ki in test [1], in test [2] and in test [3] were 0.0003 µM, 0.000302 µM and 0.003 µM, respectively.

On to `CC#CCN(C)Cc1cc2cc(O)ccc2n1C`, for which the results for the Ki in test [1], in test [2] and in test [3] were 0.0057 µM, 0.00575 µM and 8.8 µM, respectively.

For the compound `CC#CCN(C)Cc1cc2ccccc2n1C`, the values for the Ki in test [1], in test [2] and in test [3] were 0.0043 µM, 0.00427 µM and 0.03 µM, respectively.

Regarding `C#CCN(C)Cc1cn(Cc2ccccc2)c2ccccc12`, the Ki in test [1] was 160 µM; in test [2], 158 µM; in test [3], 476 µM.

Turning to `CNCc1cn(Cc2ccccc2)c2ccccc12`, the results for the Ki in test [1], in test [2] and in test [3] were 167 µM, 166 µM and 338 µM, respectively.

Turning to `C#CCNCc1cc2cc(O)ccc2n1C`, the Ki in test [1] is 4 µM; in test [2], 3.98 µM; in test [3], 8.9 µM.

Consider `CC#CCNCc1cc2cc(OCc3ccccc3)ccc2[nH]1`, for which the Ki in test [2] was 15.1 µM; in test [3], 0.015 µM.

For `CC#CCN(C)Cc1cc2cc(OC)ccc2n1C`, the inhibitory constant (Ki) in test [1] was 0.0014 µM; in test [2], 0.00141 µM; in test [3], 0.37 µM.

Take `CCNCc1cn(Cc2ccccc2)c2ccccc12`: the Ki is 262 µM in test [1], 263 µM in test [2] and 429 µM in test [3].

In the case of `C#CCNCc1cc2cc(OCc3ccccc3)ccc2[nH]1`, the figures for the inhibitory constant (Ki) in test [1] and in test [3] were 0.79 µM and 0.00075 µM, respectively.

Regarding `c1ccc(CNCc2cc3ccccc3[nH]2)cc1`, the inhibition constant Ki in test [1] was 87 µM; in test [2], 87.1 µM; in test [3] it was 159 µM.

For the compound `C#CCN(C)Cc1cc2cc(O)ccc2n1C`, the Ki was 0.004 µM in test [1], 0.00398 µM in test [2] and 0.82 µM in test [3].

On to `C#CCN(Cc1ccccc1)Cc1cn(Cc2ccccc2)c2ccccc12`, for which the inhibitory constant (Ki) in test [1] was above 1000 µM; in test [3] it was 260 µM.

Regarding `C#CCNCc1cc2ccccc2n1C`, the figures for the Ki in test [1], in test [2] and in test [3] were 0.24 µM, 0.24 µM and 3.83 µM, respectively.

With `CC(C)NCc1cn(Cc2ccccc2)c2ccccc12`, the Ki in test [1] was 133 µM; in test [2], 132 µM; in test [3], 438 µM.

On to `C#CCN(Cc1ccccc1)Cc1cc2ccccc2n1C`, for which the inhibition constant (Ki) was 10 µM in test [1], 10 µM in test [2] and 60 µM in test [3].

Take `Cn1c(CNCc2ccccc2)cc2ccccc21`: the figures for the Ki in test [1], in test [2] and in test [3] were 34 µM, 33.9 µM and 48 µM, respectively.

`C#CCN(C)Cc1cc2cc(OC)ccc2n1C`: the Ki in test [1] was 0.0015 µM; in test [2], 0.00151 µM; in test [4], 0.0575 µM; in test [3], 0.03 µM.

As to `C#CCNCc1cc2cc(OC)ccc2n1C`, the figures for the inhibition constant (Ki) in test [1], in test [2] and in test [3] were 0.0008 µM, 0.000813 µM and 0.004 µM, respectively.

Regarding `c1ccc(CNCc2cn(Cc3ccccc3)c3ccccc23)cc1`, the inhibition constant (Ki) in test [1] was 244 µM; in test [2], 245 µM; in test [3], 362 µM.

For `CC#CCN(Cc1ccccc1)Cc1cc2ccccc2n1C`, the Ki in test [1] was above 1000 µM; in test [3] it was 50 µM.
